Assays:
Format in all cases: organism-based
[1] = target: T1, Angiotensin-converting enzyme (Rattus norvegicus) (UniProt P47820); assay: Compound was tested for plasma inhibition of Angiotensin I converting enzyme activity in the conscious rat. Expressed as Inhibition of AI pressor response at 6 hr at a dose of 12.4 mg/kg po; set-up: dose 12.4 mg/kg
T1 sequence (whole entry): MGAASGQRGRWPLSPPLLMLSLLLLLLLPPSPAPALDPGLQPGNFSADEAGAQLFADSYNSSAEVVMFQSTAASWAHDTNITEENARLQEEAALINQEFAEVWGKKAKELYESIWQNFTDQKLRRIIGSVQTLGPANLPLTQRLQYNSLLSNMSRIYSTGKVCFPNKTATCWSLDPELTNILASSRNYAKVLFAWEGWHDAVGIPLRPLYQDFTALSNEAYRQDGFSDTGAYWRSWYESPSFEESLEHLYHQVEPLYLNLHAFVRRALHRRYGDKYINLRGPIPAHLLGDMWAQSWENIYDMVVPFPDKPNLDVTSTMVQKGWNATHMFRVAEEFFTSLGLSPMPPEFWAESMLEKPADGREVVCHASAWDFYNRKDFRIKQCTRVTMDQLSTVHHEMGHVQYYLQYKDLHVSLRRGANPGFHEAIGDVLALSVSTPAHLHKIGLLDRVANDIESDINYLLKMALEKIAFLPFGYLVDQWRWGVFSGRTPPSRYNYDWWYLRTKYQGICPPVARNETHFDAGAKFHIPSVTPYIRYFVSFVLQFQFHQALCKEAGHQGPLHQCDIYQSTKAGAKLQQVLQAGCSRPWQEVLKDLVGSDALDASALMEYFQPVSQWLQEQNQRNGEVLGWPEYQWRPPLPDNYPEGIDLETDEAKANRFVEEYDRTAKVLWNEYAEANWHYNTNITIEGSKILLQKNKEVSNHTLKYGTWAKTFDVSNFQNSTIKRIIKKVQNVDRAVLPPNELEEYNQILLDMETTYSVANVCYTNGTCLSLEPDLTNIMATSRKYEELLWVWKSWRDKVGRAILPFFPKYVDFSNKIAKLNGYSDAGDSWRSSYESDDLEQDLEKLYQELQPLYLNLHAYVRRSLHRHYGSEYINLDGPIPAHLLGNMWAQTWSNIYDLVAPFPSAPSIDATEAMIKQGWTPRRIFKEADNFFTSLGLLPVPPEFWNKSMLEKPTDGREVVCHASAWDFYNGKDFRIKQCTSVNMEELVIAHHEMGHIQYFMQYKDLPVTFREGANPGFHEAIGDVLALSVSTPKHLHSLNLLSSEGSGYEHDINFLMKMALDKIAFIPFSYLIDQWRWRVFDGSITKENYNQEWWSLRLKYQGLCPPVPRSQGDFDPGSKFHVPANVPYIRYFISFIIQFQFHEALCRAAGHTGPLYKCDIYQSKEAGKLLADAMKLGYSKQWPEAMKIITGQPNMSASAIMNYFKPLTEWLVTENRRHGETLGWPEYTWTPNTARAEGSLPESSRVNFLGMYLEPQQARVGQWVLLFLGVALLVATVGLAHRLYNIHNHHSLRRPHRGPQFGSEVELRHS
In short: (§1)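 Male conscious normotensive Sprague-Dawley rats (275-390 g), prepared under methohexital sodium (75 mg/kg ip) with femoral arterial and venous catheters. The next day, pressor responses to three angiotensin-I challenges (300 ng/kg iv) were recorded. Compound was then given orally and angiotensin-I challenges were repeated at set times. Percent inhibition is relative to the mean of the three baseline responses.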

[2] = target: T1, Angiotensin-converting enzyme (Rattus norvegicus); assay: Compound was tested for plasma inhibition of Angiotensin I converting enzyme activity in the conscious rat. Expressed as Inhibition of AI pressor response at 2 hr at a dose of 12.4 mg/kg po; set-up: dose 12.4 mg/kg
In short: (§2)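 Male conscious normotensive Sprague-Dawley rats (275-390 g), given femoral arterial and venous catheters under methohexital sodium (75 mg/kg ip) anesthesia. Next day, pressor responses to three angiotensin-I challenges (300 ng/kg iv) recorded by direct arterial pressure. Compound then dosed orally, and AI challenge repeated at set times. Each post-dose response compared with the mean of the three baseline responses, giving % inhibition.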

[3] = target: T1, Angiotensin-converting enzyme (Rattus norvegicus); assay: Compound was tested for plasma inhibition of Angiotensin I converting enzyme activity in the conscious rat. Expressed as Inhibition of AI pressor response at 4 hr at a dose of 12.4 mg/kg po; set-up: dose 12.4 mg/kg; in short: as §2
[4] = target: T1, Angiotensin-converting enzyme (Rattus norvegicus); assay: Compound was tested for plasma inhibition of Angiotensin I converting enzyme activity in the conscious rat. Expressed as Inhibition of AI pressor response at 1 hr at a dose of 12.4 mg/kg po; set-up: dose 12.4 mg/kg; in short: as §2
[5] = target: T1, Angiotensin-converting enzyme (Rattus norvegicus); assay: Compound was tested for plasma inhibition of Angiotensin I converting enzyme activity in the conscious rat. Expressed as Inhibition of AI pressor response at 4 hr at a dose of 12.7 mg/kg po; set-up: dose 12.7 mg/kg; in short: as §2
[6] = target: T1, Angiotensin-converting enzyme (Rattus norvegicus); assay: Compound was tested for plasma inhibition of Angiotensin I converting enzyme activity in the conscious rat. Expressed as Inhibition of AI pressor response at 2 hr at a dose of 12.7 mg/kg po; set-up: dose 12.7 mg/kg; in short: as §2
[7] = target: T1, Angiotensin-converting enzyme (Rattus norvegicus); assay: Compound was tested for plasma inhibition of Angiotensin I converting enzyme activity in the conscious rat. Expressed as Inhibition of AI pressor response at 1 hr at a dose of 12.7 mg/kg po; set-up: dose 12.7 mg/kg; in short: as §2
[8] = target: T1, Angiotensin-converting enzyme (Rattus norvegicus); assay: Compound was tested for plasma inhibition of Angiotensin I converting enzyme activity in the conscious rat. Expressed as Inhibition of AI pressor response at 6 hr at a dose of 12.7 mg/kg po; set-up: dose 12.7 mg/kg; in short: as §1
[9] = target: T1, Angiotensin-converting enzyme (Rattus norvegicus); assay: Compound was tested for plasma inhibition of Angiotensin I converting enzyme activity in the conscious rat. Expressed as Inhibition of AI pressor response at 4 hr at a dose of 13.1 mg/kg po; set-up: dose 13.1 mg/kg; in short: as §1
[10] = target: T1, Angiotensin-converting enzyme (Rattus norvegicus); assay: Compound was tested for plasma inhibition of Angiotensin I converting enzyme activity in the conscious rat. Expressed as Inhibition of AI pressor response at 6 hr at a dose of 13.1 mg/kg po; set-up: dose 13.1 mg/kg; in short: as §1
[11] = target: T1, Angiotensin-converting enzyme (Rattus norvegicus); assay: Compound was tested for plasma inhibition of Angiotensin I converting enzyme activity in the conscious rat. Expressed as Inhibition of AI pressor response at 1 hr at a dose of 13.1 mg/kg po; set-up: dose 13.1 mg/kg; in short: as §2
[12] = target: T1, Angiotensin-converting enzyme (Rattus norvegicus); assay: Compound was tested for plasma inhibition of Angiotensin I converting enzyme activity in the conscious rat. Expressed as Inhibition of AI pressor response at 2 hr at a dose of 13.1 mg/kg po; set-up: dose 13.1 mg/kg; in short: as §2
[13] = target: T1, Angiotensin-converting enzyme (Rattus norvegicus); assay: Compound was tested for plasma inhibition of Angiotensin I converting enzyme activity in the conscious rat. Expressed as Inhibition of AI pressor response at 6 hr at a dose of 10 mg/kg po; set-up: dose 10 mg/kg; in short: as §1
[14] = target: T1, Angiotensin-converting enzyme (Rattus norvegicus); assay: Compound was tested for plasma inhibition of Angiotensin I converting enzyme activity in the conscious rat. Expressed as Inhibition of AI pressor response at 2 hr at a dose of 10 mg/kg po; set-up: dose 10 mg/kg; in short: as §2
[15] = target: T1, Angiotensin-converting enzyme (Rattus norvegicus); assay: Compound was tested for plasma inhibition of Angiotensin I converting enzyme activity in the conscious rat. Expressed as Inhibition of AI pressor response at 4 hr at a dose of 10 mg/kg po; set-up: dose 10 mg/kg; in short: as §2
[16] = target: T1, Angiotensin-converting enzyme (Rattus norvegicus); assay: Compound was tested for plasma inhibition of Angiotensin I converting enzyme activity in the conscious rat. Expressed as Inhibition of AI pressor response at 1 hr at a dose of 10 mg/kg po; set-up: dose 10 mg/kg; in short: as §2

inhibition [9] [%]	inhibition [10] [%]	inhibition [11] [%]	inhibition [12] [%]	Structure (SMILES)	also measured
				CC(=O)S[C@@H](C(=O)NC1(C(=O)N[C@@H](Cc2ccc(O)cc2)C(=O)OCC(C)C)CCCC1)C(C)C	inhibition [1]: 20%; inhibition [2]: 77%; inhibition [3]: 69%; inhibition [4]: 76%
				CC(=O)S[C@@H](C(=O)NC1(C(=O)N[C@@H](Cc2ccc(O)cc2)C(=O)OC2CCCC2)CCCC1)C(C)C	inhibition [5]: 33%; inhibition [6]: 51%; inhibition [7]: 58%; inhibition [8]: 29%
61	16	64	78	CCCCCCOC(=O)[C@H](Cc1ccc(O)cc1)NC(=O)C1(NC(=O)[C@H](SC(C)=O)C(C)C)CCCC1	
25		27	16	CCCCOC(=O)[C@H](Cc1ccc(O)cc1)NC(=O)C1(NC(=O)[C@H](SC(=O)C(C)C)C(C)C)CCCC1	
76	69	82	85	CCCCOC(=O)[C@H](Cc1ccc(O)cc1)NC(=O)C1(NC(=O)[C@H](SC(=O)CCC)C(C)C)CCCC1	
				COC(=O)[C@H](Cc1ccc(O)cc1)NC(=O)C1(NC(=O)[C@H](SC(C)=O)C(C)C)CCCC1	inhibition [13]: 14%; inhibition [14]: 72%; inhibition [15]: 25%; inhibition [16]: 76%
54	28	72	74	CC(=O)S[C@@H](C(=O)NC1(C(=O)N[C@@H](Cc2ccc(O)cc2)C(=O)OCc2ccccc2)CCCC1)C(C)C	
23	4	50	35	CCOC(=O)[C@H](Cc1ccc(OC(=O)CC)cc1)NC(=O)C1(NC(=O)[C@H](SC(C)=O)C(C)C)CCCC1	
